Measured values from ChEMBL document CHEMBL1126824, “Discovery of a novel class of potent HIV-1 protease inhibitors containing the (R)-(hydroxyethyl)urea isostere” (J Med Chem, 1993).
pIC50: −log10 of the molar value. Each block holds one molecule with its values, some of them ahead of it.

Columns and labels:
[1] = target: T1, Human immunodeficiency virus type 1 protease (Human immunodeficiency virus 1, UniProt Q72874); assay: Inhibition of HIV-1 Protease.
Procedure, shortened: (§1)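 Continuous fluorometric HIV-1 protease assay. Substrate 2-(aminobenzoyl)-Thr-Ile-Nle-Phe(p-NO₂)-Gln-ArgNH₂ (Km = 37 μM). MVT-101 (Ac-Thr-Ile-Nle[CH₂NH]Nle-Gln-ArgNH₂) served as positive control. IC₅₀ values were determined from inhibition of substrate cleavage; compounds giving under 50% inhibition at 10 μM were flagged.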

[2] = target: Human immunodeficiency virus type 1 protease (Human immunodeficiency virus 1) (UniProt Q72874); assay: Inhibition of HIV-1 Protease; parameters: concentration or dose not given beside the values; conditions: concentration not given here
Procedure, shortened: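 Continuous fluorometric cleavage of 2-(aminobenzoyl)-Thr-Ile-Nle-Phe(p-NO2)-Gln-ArgNH2 (Km = 37 μM); IC50 determined, with MVT-101 (Ac-Thr-Ile-Nle[CH2NH]Nle-Gln-ArgNH2) as positive control.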

CEM (Homo sapiens) = assay: Toxic dose required for 50% in uninfected cells
[3] = target: T1, Human immunodeficiency virus type 1 protease; assay: Compounds were tested for their concentration to inhibit the HIV-1 Protease; procedure, shortened: as §1

SMILES: CC(C)(C)NC(=O)N(Cc1ccccc1)C[C@@H](O)[C@H](Cc1ccccc1)NC(=O)[C@H](CC(N)=O)NC(=O)OCc1ccccc1
pIC50 [1]: 7.72

SMILES: CC(C)(C)NC(=O)N(CC1CCCCC1)C[C@@H](O)[C@H](Cc1ccccc1)NC(=O)[C@H](CC(N)=O)NC(=O)OCc1ccccc1
pIC50 [1]: 7.54

SMILES: C[C@@H](c1ccccc1)N(C[C@@H](O)[C@H](Cc1ccccc1)NC(=O)[C@H](CC(N)=O)NC(=O)OCc1ccccc1)C(=O)NC(C)(C)C
pIC50 [1]: 5.29

SMILES: CC(C)(C)NC(=O)N(Cc1ccncc1)C[C@@H](O)[C@H](Cc1ccccc1)NC(=O)[C@H](CC(N)=O)NC(=O)OCc1ccccc1
pIC50 [1]: 6.98

inhibition [2]: < 50%
SMILES: CNC(=O)N(C)C[C@H](O)[C@H](Cc1ccccc1)NC(=O)[C@H](CC(N)=O)NC(=O)OCc1ccccc1

SMILES: CC(C)CCN(C[C@@H](O)[C@H](Cc1ccccc1)NC(=O)[C@H](CC(N)=O)NC(=O)c1ccc2ccccc2n1)C(=O)NC(C)(C)C
TD50 (CEM (Homo sapiens)): 50 µM
pIC50 [1]: 8.52

SMILES: CC(C)(C)NC(=O)N(Cc1ccccc1)C[C@@H](O)[C@H](Cc1ccccc1)NC(=O)[C@H](CC(N)=O)NC(=O)c1ccc2ccccc2n1
TD50 (CEM (Homo sapiens)): 700 µM
pIC50 [1]: 8.52

SMILES: CNC(=O)N(CC(C)C)C[C@@H](O)[C@H](Cc1ccccc1)NC(=O)[C@H](CC(N)=O)NC(=O)OCc1ccccc1
pIC50 [3]: 5.82

SMILES: CCNC(=O)N(CC(C)C)C[C@@H](O)[C@H](Cc1ccccc1)NC(=O)[C@H](CC(N)=O)NC(=O)OCc1ccccc1
pIC50 [1]: 6.48

SMILES: CCCCNC(=O)N(CC(C)C)C[C@H](O)[C@H](Cc1ccccc1)NC(=O)[C@H](CC(N)=O)NC(=O)OCc1ccccc1
inhibition [2]: < 50%

SMILES: CC(C)CN(C[C@@H](O)[C@H](Cc1ccccc1)NC(=O)[C@H](CC(N)=O)NC(=O)OCc1ccccc1)C(=O)NC(C)C
pIC50 [1]: 6.59

SMILES: C[C@H](c1ccccc1)N(C[C@@H](O)[C@H](Cc1ccccc1)NC(=O)[C@H](CC(N)=O)NC(=O)OCc1ccccc1)C(=O)NC(C)(C)C
pIC50 [1]: 5.19

SMILES: CC(C)CCN(C[C@@H](O)[C@H](Cc1ccccc1)NC(=O)[C@H](CC(N)=O)NC(=O)OCc1ccccc1)C(=O)NC(C)(C)C
pIC50 [1]: 7.89

inhibition [2]: < 50%
SMILES: CCCCNC(=O)N(C)C[C@@H](O)[C@H](Cc1ccccc1)NC(=O)[C@H](CC(N)=O)NC(=O)OCc1ccccc1

SMILES: CC(C)CN(C[C@H](O)[C@H](Cc1ccccc1)NC(=O)[C@H](CC(N)=O)NC(=O)OCc1ccccc1)C(=O)NC(C)(C)C
pIC50 [1]: 4.27

inhibition [2]: < 50%
SMILES: CNC(=O)N(C)C[C@@H](O)[C@H](Cc1ccccc1)NC(=O)[C@H](CC(N)=O)NC(=O)OCc1ccccc1

inhibition [2]: < 50%
SMILES: CCCCNC(=O)N(C)C[C@H](O)[C@H](Cc1ccccc1)NC(=O)[C@H](CC(N)=O)NC(=O)OCc1ccccc1

SMILES: CCCNC(=O)N(CC(C)C)C[C@@H](O)[C@H](Cc1ccccc1)NC(=O)[C@H](CC(N)=O)NC(=O)OCc1ccccc1
pIC50 [1]: 6.29

SMILES: CC(C)CN(C[C@H](O)[C@H](Cc1ccccc1)NC(=O)[C@H](CC(N)=O)NC(=O)c1ccc2ccccc2n1)C(=O)NC(C)(C)C
pIC50 [1]: 5.00

SMILES: CC(C)(C)NC(=O)N(CC1CCCCC1)C[C@@H](O)[C@H](Cc1ccccc1)NC(=O)[C@H](CC(N)=O)NC(=O)c1ccc2ccccc2n1
pIC50 [1]: 8.30

pIC50 [1]: 5.72
SMILES: CCCC[C@@H](CN[C@@H](CCCC)C(=O)N[C@@H](CCC(N)=O)C(=O)N[C@@H](CCCNC(=N)N)C(N)=O)NC(=O)[C@@H](NC(=O)[C@@H](NC(C)=O)[C@@H](C)O)[C@@H](C)CC

SMILES: CC(C)CN(C[C@@H](O)[C@H](Cc1ccccc1)NC(=O)[C@H](CC(N)=O)NC(=O)c1ccc2ccccc2n1)C(=O)NC(C)(C)C [TELINAVIR]
TD50 (CEM (Homo sapiens)): 50 µM
pIC50 [1]: 8.22

SMILES: CC(C)(C)NC(=O)N(Cc1ccncc1)C[C@@H](O)[C@H](Cc1ccccc1)NC(=O)[C@H](CC(N)=O)NC(=O)c1ccc2ccccc2n1
TD50 (CEM (Homo sapiens)): 300 µM
pIC50 [1]: 7.72

SMILES: CC(C)CN(C[C@@H](O)[C@H](Cc1ccccc1)NC(=O)[C@H](CC(N)=O)NC(=O)OCc1ccccc1)C(=O)NC(C)(C)C
pIC50 [1]: 7.46

SMILES: CCCCNC(=O)N(CC(C)C)C[C@@H](O)[C@H](Cc1ccccc1)NC(=O)[C@H](CC(N)=O)NC(=O)OCc1ccccc1
pIC50 [1]: 6.03

SMILES: CNC(=O)N(CC(C)C)C[C@H](O)[C@H](Cc1ccccc1)NC(=O)[C@H](CC(N)=O)NC(=O)OCc1ccccc1
inhibition [2]: < 50%

SMILES: CCCCNC(=O)N(CC(C)C)C[C@@H](O)[C@H](Cc1ccccc1)NC(=O)[C@H](CC(N)=O)NC(=O)c1ccc2ccccc2n1
pIC50 [1]: 6.90
